Data as given in ChEMBL document CHEMBL1136894, “New antituberculotics originated from salicylanilides with promising in vitro activity against atypical mycobacterial strains” (Bioorg Med Chem, 2009).
≈ marks a conversion by molar mass, not a printed value.

Legend:
[1] = tested on: Mycobacterium tuberculosis; assay: Antimycobacterial activity against Mycobacterium tuberculosis CNCTC My 331/88 after 14 days; type: functional; conditions: CNCTC My 331/88, 336 h
Method in brief: (§1)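 Broth dilution in Sula semisynthetic medium, compounds added as DMSO solutions at 250, 125, 62, 32, 16, 8, 4, 2 and 1. Strains came from the Czech National Collection of Type Cultures; the M. tuberculosis inoculum was diluted 10^-3. Cultures were incubated at 37 °C, and MIC was read after 7, 14 and 21 days.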

Mycobacterium avium [2] = assay: Antimycobacterial activity against Mycobacterium avium CNCTC My 330/88 after 21 days; type: functional; conditions: CNCTC My 330/88, 504 h; method in brief: as §1
Mycobacterium kansasii [3] = assay: Antimycobacterial activity against Mycobacterium kansasii CNCTC My 235/80 after 14 days; type: functional; conditions: CNCTC My 235/80, 336 h
Method in brief: (§2)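 Compounds were added as DMSO solutions to Sula semisynthetic medium at 250, 125, 62, 32, 16, 8, 4, 2 and 1 µmol/L. Two M. kansasii strains were used: CNCTC My 235/80 and clinical isolate 6509/96, each with strain dilution 10^-4. Incubation was at 37 °C, and MIC was read at 7, 14 and 21 days.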

Mycobacterium kansasii [4] = assay: Antimycobacterial activity against Mycobacterium kansasii isolate 6509/96 after 21 days; type: functional; conditions: isolate 6509/96, 504 h; method in brief: as §2
[5] = tested on: Mycobacterium tuberculosis; assay: Antimycobacterial activity against Mycobacterium tuberculosis CNCTC My 331/88 after 21 days; type: functional; conditions: CNCTC My 331/88, 504 h; method in brief: as §1
Mycobacterium kansasii [6] = assay: Antimycobacterial activity against Mycobacterium kansasii CNCTC My 235/80 after 21 days; type: functional; conditions: CNCTC My 235/80, 504 h; method in brief: as §2
Mycobacterium kansasii [7] = assay: Antimycobacterial activity against Mycobacterium kansasii isolate 6509/96 after 14 days; type: functional; conditions: isolate 6509/96, 336 h; method in brief: as §2
Mycobacterium kansasii [8] = assay: Antimycobacterial activity against Mycobacterium kansasii CNCTC My 235/80 after 7 days; type: functional; conditions: CNCTC My 235/80, 168 h; method in brief: as §2
Mycobacterium kansasii [9] = assay: Antimycobacterial activity against Mycobacterium kansasii isolate 6509/96 after 7 days; type: functional; conditions: isolate 6509/96, 168 h; method in brief: as §2
Mycobacterium avium [10] = assay: Antimycobacterial activity against Mycobacterium avium CNCTC My 330/88 after 14 days; type: functional; conditions: CNCTC My 330/88, 336 h; method in brief: as §1
[11] = Lipophilicity, log K by HPLC; type: physicochemical
Method in brief: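 Capacity factors k were measured by RP-HPLC and log k was calculated from them.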

| SMILES | MIC [1] [µM] | MIC (Mycobacterium avium [2]) [µM] | MIC (Mycobacterium kansasii [3]) [µM] | MIC (Mycobacterium kansasii [4]) [µM] | MIC [5] [µM] | MIC (Mycobacterium kansasii [6]) [µM] | MIC (Mycobacterium kansasii [7]) [µM] | MIC (Mycobacterium kansasii [8]) [µM] | MIC (Mycobacterium kansasii [9]) [µM] | MIC (Mycobacterium avium [10]) [µM] | log K [11] |
| --- | --- | --- | --- | --- | --- | --- | --- | --- | --- | --- | --- |
| CC(C)[C@@H](NC(=O)OCc1ccccc1)C(=O)Oc1ccc(Cl)cc1C(=O)Nc1cccc(Cl)c1 | 8 (≈ 4.12 µg/mL) | 32 (≈ 16.5 µg/mL) | 16 (≈ 8.25 µg/mL) | 16 (≈ 8.25 µg/mL) | 8 (≈ 4.12 µg/mL) | 16 (≈ 8.25 µg/mL) | 16 (≈ 8.25 µg/mL) | 8 (≈ 4.12 µg/mL) | 8 (≈ 4.12 µg/mL) | 32 (≈ 16.5 µg/mL) | 0.8954 |
| C[C@@H](NC(=O)OCc1ccccc1)C(=O)Oc1cc(Cl)ccc1C(=O)Nc1ccc(Cl)cc1 | 4 (≈ 1.95 µg/mL) | 16 (≈ 7.8 µg/mL) | 8 (≈ 3.9 µg/mL) | 16 (≈ 7.8 µg/mL) | 8 (≈ 3.9 µg/mL) | 8 (≈ 3.9 µg/mL) | 8 (≈ 3.9 µg/mL) | 8 (≈ 3.9 µg/mL) | 4 (≈ 1.95 µg/mL) | 16 (≈ 7.8 µg/mL) | 0.6334 |
| CC(C)[C@H](NC(=O)OCc1ccccc1)C(=O)Oc1ccc(Cl)cc1C(=O)Nc1ccc(Cl)cc1 | 4 (≈ 2.06 µg/mL) | 16 (≈ 8.25 µg/mL) | 16 (≈ 8.25 µg/mL) | 16 (≈ 8.25 µg/mL) | 4 (≈ 2.06 µg/mL) | 16 (≈ 8.25 µg/mL) | 8 (≈ 4.12 µg/mL) | 8 (≈ 4.12 µg/mL) | 8 (≈ 4.12 µg/mL) | 16 (≈ 8.25 µg/mL) | 0.9417 |
| CC(C)[C@H](NC(=O)OCc1ccccc1)C(=O)Oc1cc(Cl)ccc1C(=O)Nc1ccc(Cl)cc1 | 4 (≈ 2.06 µg/mL) | 16 (≈ 8.25 µg/mL) | 8 (≈ 4.12 µg/mL) | 16 (≈ 8.25 µg/mL) | 8 (≈ 4.12 µg/mL) | 8 (≈ 4.12 µg/mL) | 8 (≈ 4.12 µg/mL) | 4 (≈ 2.06 µg/mL) | 4 (≈ 2.06 µg/mL) | 16 (≈ 8.25 µg/mL) | 0.8804 |
| O=C(N[C@H](Cc1ccccc1)C(=O)Oc1ccc(Cl)cc1C(=O)Nc1cccc(Cl)c1)OCc1ccccc1 | 4 (≈ 2.25 µg/mL) | 32 (≈ 18 µg/mL) | 16 (≈ 9.01 µg/mL) | 16 (≈ 9.01 µg/mL) | 4 (≈ 2.25 µg/mL) | 16 (≈ 9.01 µg/mL) | 16 (≈ 9.01 µg/mL) | 8 (≈ 4.51 µg/mL) | 8 (≈ 4.51 µg/mL) | 16 (≈ 9.01 µg/mL) | 1.0476 |
| C[C@H](NC(=O)OCc1ccccc1)C(=O)Oc1ccc(Cl)cc1C(=O)Nc1cccc(Cl)c1 | 4 (≈ 1.95 µg/mL) | 62.5 (≈ 30.5 µg/mL) | 16 (≈ 7.8 µg/mL) | 16 (≈ 7.8 µg/mL) | 8 (≈ 3.9 µg/mL) | 16 (≈ 7.8 µg/mL) | 16 (≈ 7.8 µg/mL) | 16 (≈ 7.8 µg/mL) | 8 (≈ 3.9 µg/mL) | 32 (≈ 15.6 µg/mL) | 0.6995 |
| O=C(N[C@H](Cc1ccccc1)C(=O)Oc1ccc(Cl)cc1C(=O)Nc1ccc(Cl)cc1)OCc1ccccc1 | 4 (≈ 2.25 µg/mL) | 16 (≈ 9.01 µg/mL) | 8 (≈ 4.51 µg/mL) | 16 (≈ 9.01 µg/mL) | 4 (≈ 2.25 µg/mL) | 8 (≈ 4.51 µg/mL) | 8 (≈ 4.51 µg/mL) | 8 (≈ 4.51 µg/mL) | 8 (≈ 4.51 µg/mL) | 16 (≈ 9.01 µg/mL) | 1.0678 |
| C[C@@H](NC(=O)OCc1ccccc1)C(=O)Oc1ccc(Cl)cc1C(=O)Nc1ccc(Br)cc1 | 2 (≈ 1.06 µg/mL) | 16 (≈ 8.51 µg/mL) | 8 (≈ 4.25 µg/mL) | 16 (≈ 8.51 µg/mL) | 4 (≈ 2.13 µg/mL) | 8 (≈ 4.25 µg/mL) | 16 (≈ 8.51 µg/mL) | 4 (≈ 2.13 µg/mL) | 8 (≈ 4.25 µg/mL) | 16 (≈ 8.51 µg/mL) | 0.7527 |
| C[C@H](NC(=O)OCc1ccccc1)C(=O)Oc1cc(Cl)ccc1C(=O)Nc1ccc(Cl)cc1 | 4 (≈ 1.95 µg/mL) | 16 (≈ 7.8 µg/mL) | 8 (≈ 3.9 µg/mL) | 16 (≈ 7.8 µg/mL) | 8 (≈ 3.9 µg/mL) | 8 (≈ 3.9 µg/mL) | 8 (≈ 3.9 µg/mL) | 4 (≈ 1.95 µg/mL) | 8 (≈ 3.9 µg/mL) | 16 (≈ 7.8 µg/mL) | 0.6337 |
| CC(C)[C@@H](NC(=O)OCc1ccccc1)C(=O)Oc1ccc(Cl)cc1C(=O)Nc1ccc(Cl)cc1 | 4 (≈ 2.06 µg/mL) | 16 (≈ 8.25 µg/mL) | 8 (≈ 4.12 µg/mL) | 16 (≈ 8.25 µg/mL) | 4 (≈ 2.06 µg/mL) | 16 (≈ 8.25 µg/mL) | 8 (≈ 4.12 µg/mL) | 8 (≈ 4.12 µg/mL) | 8 (≈ 4.12 µg/mL) | 16 (≈ 8.25 µg/mL) | 0.9421 |
